# Shown are actives, neighbours in structure and some others; about 3.1% of the full set was active somewhere.
# OX1R antag-1 – blocks the human orexin 1 receptor; inhibition, % at 5 µM; hit rate 0.43% among 330,000; O43613; CHO/OX1R cells, Fluo-8 calcium fluorescence, orexin A;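 active = inhibition above its plate's threshold, mean inhibition of all tested compounds on the plate plus 3 SD, cut at about 37% in these data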;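 note: 0% = orexin A challenge wells and 100% = SB-334867-A antagonist wells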
# Target sequence (O43613 whole entry, looked up): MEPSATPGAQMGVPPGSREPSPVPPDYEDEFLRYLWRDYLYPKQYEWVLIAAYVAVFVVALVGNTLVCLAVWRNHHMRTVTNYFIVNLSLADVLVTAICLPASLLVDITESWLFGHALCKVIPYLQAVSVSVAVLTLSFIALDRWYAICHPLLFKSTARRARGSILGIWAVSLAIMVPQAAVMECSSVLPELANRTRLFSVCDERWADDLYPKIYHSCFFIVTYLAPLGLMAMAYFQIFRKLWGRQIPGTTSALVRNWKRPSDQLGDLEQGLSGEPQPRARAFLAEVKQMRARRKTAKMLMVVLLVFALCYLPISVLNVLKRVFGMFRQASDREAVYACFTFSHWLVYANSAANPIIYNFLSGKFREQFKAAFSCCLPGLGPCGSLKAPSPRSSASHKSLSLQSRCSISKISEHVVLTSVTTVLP
# OX1R antag-2 – blocks the human orexin 1 receptor. O43613. OX1R-expressing cells, FRET antagonist read-out. inhibition, % at 6.6 µM. hit rate 1.8% among 330,000; in the data active = inhibition mostly above about 38%, no sharp cut-off; inactive = mostly below about 40%;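 note: 0% = agonist challenge alone and 100% = reference antagonist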
# CHO parental Ca – signal in parental CHO cells, OX1R antagonist counter-screen; parental CHO-K1, ATP-induced calcium, Fluo-8 fluorescence; inhibition, % at 5.6 µM; hit rate 0.63% among 330,000; AID 463079;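 active = inhibition above that plate's mean sample inhibition plus 3 SD, cut at about 26% in these data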;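 note: 0% = ATP-challenged DMSO wells and 100% = DMSO wells without ATP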
#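 material = parental CHO cells | also added = ATP as calcium-mobilizing challenge | dosing = single point at 5.6 µM | detection = intracellular calcium via Fluo-8 no-wash fluorescent dye | read-out = % inhibition | benchmarks = low control ATP plus DMSO, high control DMSO only | repeats = one well per compound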
# GalR3 antagonist – human GalR3 antagonism; inhibition, % at 3 µM; HEK293 GalR3-CNG cAMP membrane potential fluorescence; galR3 body fused to GalR1 C-terminus; hit rate 0.44% among 360,000; O60755;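 active = inhibition above the screen-wide average plus 3 SD, cut at about 13% in these data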;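 note: forskolin and galanin both at EC90 stimulate the cells; cAMP rise reported by CNG channel membrane potential dye signal; 0% = forskolin plus galanin with DMSO and 100% = forskolin alone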
# GPR7 antagonist – human neuropeptides B/W receptor 1 antagonism | P48145 | GPR7-expressing cells, fluorescence antagonist assay | hit rate 1.1% among 290,000 | inhibition, % at 4.4 µM; in the data active = inhibition above about 16%, passing the limit was not always enough;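 note: cells stimulated with the agonist NPW; 0% = agonist with vehicle and 100% = vehicle without agonist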
# GPR7 antag cf – human GPR7 antagonism, confirmation assay; shares compounds with GPR7 antagonist; hit rate 52% among 2,400; inhibition, % at 4.4 µM; GPR7-expressing cells, calcium fluorescence antagonist mode; in the data active = inhibition above about 24%;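 note: stimulated with the GPR7 agonist NPW; 0% = agonist plus vehicle and 100% = vehicle alone without agonist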
# MCHR1 antagonist – counter-screen for GPR7 antagonists: antagonists of human MCHR1; shares compounds with GPR7 antagonist; MCHR1-expressing cells, fluorescence antagonist assay; inhibition, % at 4.4 µM; hit rate 62% among 2,400; AID 2148; in the data active = inhibition above about 22%;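 note: 0% = vehicle with agonist and 100% = vehicle without agonist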
# * = called active by the depositor; x = no result shown.
SMILES,OX1R antag-1,OX1R antag-2,CHO parental Ca,GalR3 antagonist,GPR7 antagonist,GPR7 antag cf,MCHR1 antagonist
Fc1ccccc1Nc1nc2ccccc2o1,-16.8,15.0,-15.4,-8.9,-10.2,x,x
Cc1ccc(S(=O)(=O)N2CCCCC2)cc1C(=O)N(C)CCOc1ccccc1,-28.0,21.3,-23.2,-5.6,22.7*,19.6,21.7*
COC(=O)c1c(C)n(-c2ccc(OC)cc2)c2ccc(O)cc12,-12.5,26.8,-15.7,-6.6,-14.2,x,x
CCc1ccc(C2CC(c3ccccc3Cl)Nc3nc(N)nn32)cc1 (stereo unspecified),-3.4,9.9,-8.9,4.4,30.3*,42.3*,19.3
CCCNS(=O)(=O)c1cccc(C(=O)OCc2cc(=O)oc3cc(OC)ccc23)c1,54.7*,47.0,26.5,-8.6,34.1*,32.7*,56.7*
O=C(Cc1ccc(Cl)cc1)Nc1ccccc1N1CCN(C(=O)c2ccccc2)CC1,-8.8,6.3,-19.1,-7.8,28.3*,36.2*,50.9*
O=C1Nc2cc(C(=O)NCCCN3CCOCC3)ccc2S/C1=C/c1ccccc1F,-7.3,24.8,-11.2,1.6,39.8*,33.5*,27.9*
COc1ccc(/C=C/c2ccc3cccc(O)c3n2)c(OC)c1OC,16.9,-0.5,20.6,-12.4,32.5*,20.3,62.0*
CSc1ccc(CN(C)CC(=O)NC(C)c2ccccc2)cc1 (stereo unspecified),-18.8,28.6,-13.9,-7.6,19.2,x,x
COc1ccc(/C(O)=C2/C(=O)C(=O)N(CCN(C)C)C2c2ccccn2)cc1OC (stereo unspecified),-4.3,52.4,-4.2,-0.5,-4.3,x,x
O=[N+]([O-])c1ccc(N/N=C/c2c[nH]c3ccccc23)c(S(=O)(=O)Nc2ccc(Cl)cc2)c1,2.1,5.1,5.1,-2.8,1.2,x,x
COc1ccc(/C=C/C(=O)NCC(=O)N/N=C(/C)c2ccco2)cc1,-7.7,13.4,-12.1,0.3,-6.8,x,x
N#Cc1ccccc1CSc1ccc(-c2nc3ccccc3[nH]2)cn1,12.6,31.5,0.1,-7.6,31.2*,4.7,73.6*
OCC(CCc1c[nH]c2ccccc12)c1c[nH]c2ccccc12 (stereo unspecified),x,x,x,-2.2,x,x,x
CCCc1ccc(C(C)NC(=S)NCc2ccc(F)cc2)cc1 (stereo unspecified),25.2,10.5,32.7*,0.2,59.0*,78.9*,92.9*
Nc1ccn([C@@H]2O[C@H](C(=O)N[C@H](Cc3ccccc3)C(=O)NCC(=O)N3CCOCC3)[C@@H](O)[C@H]2O)c(=O)n1,x,x,x,-4.9,x,x,x
CC(C)Cc1ccc(C(C)C(=O)Nc2cccnc2)cc1 (stereo unspecified),90.4*,20.1,68.9*,-11.9,54.5*,46.4*,68.3*
O=S1(=O)CCN2C(Cc3ccc(SC(F)F)cc3)=CSC2=N1,9.3,-8.0,-9.6,-2.9,23.9*,16.6,12.4
O=C(Nc1ccc2c(c1)OCCO2)c1c[nH]c(=O)n(-c2ccc(F)c(Cl)c2)c1=O,-20.7,12.0,-14.4,-1.7,-9.9,x,x
CC(C)NC(=O)NC(=O)CSc1nnc(COc2ccccc2F)n1C(C)C1CC2CCC1C2 (stereo unspecified),4.9,0.2,69.7*,x,31.6*,28.1*,54.5*
O=C(NCc1ccco1)C1CCN(C(=O)c2ccc(Cl)cc2)CC1,-19.1,13.3,-10.0,-5.7,x,x,x
CC1CCC(C(C)C)C(OC(=O)CSc2nccc(=O)[nH]2)C1 (stereo unspecified),-10.4,12.3,-3.3,-2.3,-7.9,x,x
O=C1Nc2cc(C(=O)NCCCN3CCOCC3)ccc2S/C1=C/c1cccc(Cl)c1,-14.1,8.1,-24.6,-1.3,-6.2,x,x
CCc1cccc2c(C(=O)C(NCCCOC)c3ccccc3)c[nH]c12 (stereo unspecified),4.6,35.7,-1.4,-10.0,35.1*,42.6*,29.8*
COc1ccccc1NC(=O)COC(=O)c1ccc2c(c1)nc(C)n2-c1ccccc1,-12.2,18.8,-19.2,-2.1,-2.7,x,x
SMILES,OX1R antag-1,OX1R antag-2,CHO parental Ca,GalR3 antagonist,GPR7 antagonist,GPR7 antag cf,MCHR1 antagonist
COc1ccc(NC(=O)c2cccc(-c3ccc(O)cc3)c2)cn1,-10.3,12.1,6.0,-7.6,2.8,x,x
Cc1nn2c(NCCCN(C)C)c3c(nc2c1-c1ccccc1)CCCC3,-19.0,4.1,-18.1,-8.6,30.1*,17.9,23.4*
N=c1n(CCN2CCCCC2)c2ccccc2n1CC(O)c1cccc(Br)c1 (stereo unspecified),-24.6,9.7,9.5,-9.4,24.6*,48.1*,43.3*
CCn1c(SCC(=O)Nc2ccc(C(C)=O)cc2)nc2ccccc21,-31.5,15.3,-19.2,-4.6,30.0*,4.2,19.6
C/C(=N\NC(=O)c1ccc2c(c1)OCO2)c1ccc(NC(=O)CCCC(=O)O)cc1,x,x,x,-3.3,21.6*,4.0,7.9
CCOc1ccc([N+](=O)[O-])cc1CNC1CCCCCCC1,-22.4,18.2,-14.9,-4.8,54.0*,38.2*,20.7
CCCOc1ccc(C(=O)NNC(=S)NC(=O)c2cccs2)cc1,70.0*,-6.8,63.5*,-7.8,51.8*,41.8*,36.8*
Nc1ncnc2c1ncn2[C@@H]1O[C@H](CNCc2c(OCc3ccccc3F)ccc3ccccc23)[C@@H](O)[C@H]1O,-13.1,-0.8,-15.4,-0.8,x,x,x
COc1ccccc1NC(=O)N(C)C[C@H]1Oc2ncc(Br)cc2C(=O)N([C@H](C)CO)C[C@H]1C,x,x,x,-5.6,x,x,x
CCc1c(-c2cccc(Br)c2)ncn1CCc1ccccc1OC,x,x,x,-9.4,x,x,x
O=Cc1ccccc1OCCOc1ccccc1C=O,13.5,19.2,5.2,-10.2,23.9*,12.0,24.8*
Cc1ccc2c(c1)C(=O)c1c(C(=O)O)cccc1-2,-15.3,24.8,-3.3,1.9,-9.2,x,x
CN(CC(=O)NCc1ccccc1)CC(=O)Nc1ccc(Cl)c(C(F)(F)F)c1,5.8,11.5,-4.2,-2.7,x,x,x
CCC(=O)Nc1cccc(NC(=O)CSc2nnnn2Cc2ccccc2)c1,-28.7,23.8,-32.8,-4.2,22.6*,12.1,14.0
Nc1ccn([C@@H]2O[C@H](C(=O)N[C@H](Cc3ccccc3)C(=O)N3CCN(C(=O)N4CCCCC4)CC3)[C@@H](O)[C@H]2O)c(=O)n1,x,x,x,-2.6,x,x,x
CCN(CC)C1=CC2=CC(=C(C#N)C#N)CCC2CC1 (stereo unspecified),106.5*,28.0,99.1*,-3.2,58.4*,90.9*,104.9*
CC(C)CNS(=O)(=O)c1ccc(NC(=O)Cn2nc(-c3ccc(F)cc3)ccc2=O)cc1,-5.3,16.1,-15.9,-10.4,33.3*,-1.0,8.4
CCOC(=O)c1c(NC(=O)C2COc3ccccc3O2)sc2c1CC(C)(C)NC2(C)C (stereo unspecified),-21.7,7.0,-11.3,-7.7,23.5*,31.8*,37.8*
CCOC(=O)N1CCN(c2ncnc3c2[nH]c2ccc(OC)cc23)CC1,-16.5,11.8,2.8,-3.6,2.4,x,x

# Compound activity from PubChem.
